B1: tRNA (parent)
chain: GUUCCGUUGGCGUAAUGGUAACGCGUCUCCCUCCUAAGGAGAAGACUGCGGGUUCGAGUCCCGUACGGAACG

This sample holds only a part of the variants without activity.

In this data set the parent is B1. In words: yeast fitness relative to wild type (ratio to wild type); higher = fitter; tRNA-Arg(CCU), competitive growth, 37 C, YPD. In a few lines: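 Variants of the tRNA-Arg(CCU) gene were chemically synthesised with a 3% per-site mutation rate across 69 sites and placed at the native genomic locus in Saccharomyces cerevisiae. Six parallel replicates of the pooled strains were competed in YPD at 37°C for 24 hours, and gene amplicons from the start and end populations were read by 100-nucleotide paired-end sequencing. Darwinian fitness relative to wild type was derived from changes in genotype frequencies. Genotypes required ≥ 100 starting reads, and estimates < 0.5 were set to 0.5.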
For the variant GUUCUGUCGGCGUAAUGGUAACGCGUCUCCCUCCUAAGGAGAUGACUGCGGGUUCGAGUCCCGUAUGGAACG, the yeast fitness was ≤ 0.5.
GUUCUGUUGGCGGAAUGGUAACGCGUCUCCCUCCUAAGGAGAAGACUGCGGGUUUGAGUCCCGUACCGAACG: the yeast fitness is ≤ 0.5.
With GUUCUGUAGGCGUAAUGGUAACGCGUCUCCCUCCUAAGGAGAAGACUGCGGGUUCGAGUCCCGUACGGACCG, the yeast fitness was 0.583.
Consider GUUCUGUUGGCGAAAUGCUAACGCGUCUCGCUCCUAUGGAGAAGAUUGCGGGUUCGAGUCCCGUACGGAACG, for which the yeast fitness was ≤ 0.5.
Regarding GUUCUGGUGGCGUAAUGGUAACGCGUCUCCCUCCUAAGGAGAAGACUGCGGGUUCGAGUCCCGUACGGAACG, the yeast fitness worked out at 0.894.
Take GUUCUGCUGGCGUAAUGGUAACGCGUCUCCCUCCUAAGGAGAAGACUGCGGGUUCGAGUCCCGUACGGAACG: the yeast fitness was 0.92.
Regarding GUUCUGCUGGCGUAAUGGUAACGCGUCUCCCUCCUAAAGAGAAGGCUACGGGUUCGAGUCCCGUACAGAACG, the yeast fitness was ≤ 0.5.
Regarding GUUCUGUUGGCGAAGUGGUAACGCGUCUCCCUCCUAAGGAGAAGACUGCCGGUUCGGGUCCCGUACGGAACG, the yeast fitness came to 0.536.
For GUUCUGUUGGCGGAAUGGUAACGCGUUUACCUCCUUAGGCGAAGACUGCGGCUUCGAGUCCCGUACGGAACG, the yeast fitness was ≤ 0.5.
For GUUCUGCUGGCGUAAUGGUAACGCGUCUCGCUCCUAAGGAGCAGACUGCGGGUUCGAGUCCCGUACGGAACG the value was 0.565; for GUUCUGUUGGCGGAAUGGUAACGCGUCUCCCUCCUAAGGAGAAAACUGCGGGUUCGUGUCCCGUACGGAACG, 0.642.
In the case of GUUCUGUAGGCGUAAUGGUAACGCGUCUCCCUCCUAAGGAGAAGACUGCGGGUUCGAGUCCCGUACGGCACG, the yeast fitness was ≤ 0.5.
Consider GUUCUGUAGGUGUAAUGGUAACGCGUCUCCCUCCGAAGGAGAUGAGUGCGGGCUCGAGUCCCGUACGGCACG, for which the yeast fitness is ≤ 0.5.
In the case of GUUCUGCUGGCGUAUUGGUAACGCGUCUCCCUCCUAAGGUGAAGACUGCGGGUUCGAGACCCGUUCGAAACG, the yeast fitness was 0.542.
For GUUCUGUUGGCGUAAAGGUAACGCGUCUCCCUCCUAAGGAGAAGAAUGCGGGUUCGAGUCCCGUACGGAACG the value was 1.07.
Turning to GUUCUGUCGGGGUAUUGGUAACGCGUCUCCCUCCUUAAGAGAAGACUGCGGGUUCGAGUCUCGUACGGAUCG, the yeast fitness is 0.564.
For the variant GUUCUGUUGGCGCAAUGGAAUCGAGUCUCCCUCCUAAGGAGAAGACUGCGGGUCCGAGUCCCGUACGGAACG, the yeast fitness is ≤ 0.5.
With GUUCUGUUGGCGGAAUGGUAACGCGUCUCCCUCCUAAGGAGAAGACUGCGGGUUCGCGUCCCGUACGGAACG, the yeast fitness is 0.755.
Consider GUUCUGUAGGCGUAAUGCUGACGCGUCUCCCUCCUAAGGAGAAGACUGCGGGUUCGAGUCCCGUACGGAACG, for which the yeast fitness came out at 0.537.
For GUUCUGGUGGCGUAAUGGUAACGCGUCUCCCUCCUAAGGAGAAGACUGCGGGUUCGAGUCCAGUACGGAACG, the yeast fitness is ≤ 0.5.
For GUUCUGUCGGCGUAAUGGUAACGCGUCUCCCUCCUAAGGAGAAGACUGCGGGUUCGAGUCCCGUACGGAACG the value was 1.07; for GUUCUGUGGGCGUAAUGGUAACGCGUCUCCCUCCUAAGGAGAAGACUGCGGGUUCGAGUCCCGUACGGAACG, 0.64.
Consider GUUCUGUUGGCGAAAUGGUAACGCGUGUCCCUCCUAAGGAGAAGACUGCGGGUUCGAGUCCCGUACGGAACG, for which the yeast fitness was determined as 0.557.
Consider GUUCUGUUGGCGCAAUGGUCACGCGUCUCCCUCCUGAGGAGAAGACUGCGGCUUCGAGUCCCGUACGGAACG, for which the yeast fitness is ≤ 0.5.
Regarding GUUCUGUUGGCGCAAUGGUAACGCGUCUCCCUCCUAAGCAGAAGGCUGCGGGUUCGAGUCCCGUACGGAACG, the yeast fitness was ≤ 0.5.
GUUCUGGUGGCGUAAUGGUAACGCGUCUCCCUCCUAAGGAGAAGGCUGCGGGUUCGAGUCCCGUACGGACCG: the yeast fitness is ≤ 0.5.
For GUUCUGUAGGCGUAAUGGUAACGCGUCUCCCUCCUAAGGAGAAGAAUGCGGGUUCGAGUCCCGUACGGAACG, the yeast fitness is ≤ 0.5.
In the case of GUUCUGUCGGCGUAAUGGUAACGCGUCUCCCUCCUGAGGGGAAGACUGCGGGUUCGAGUACCGUACGGAACG, the yeast fitness is ≤ 0.5.
For GUUCUGUAGGCGUAAUGCUAACGCGUCUCCCUCCUAAGGAGAAGACUGCGGGUUCGAGUCCCGUACGGAACG the value was 0.577; for GUUCUGUCGGCGUAAUCGUAACGCGUCUCCAUCCUAAGGAGAAGACUGCGGGUUCGAGUCCCGUACGAAACG, ≤ 0.5.
Turning to GUUCUGUUGGCGGAAUGGUAACGCGUCUCCCUACUACGGAGAAGACUGCGGGUUCGAGUCUCGUACGGAACG, the yeast fitness was ≤ 0.5.
Turning to GUUCUGUCGGCGUAAUGGUAACGCGUCUCCGUGUUAAGGAGAAGACUGCGGGUUCGAGUCCCGUACGAAACG, the yeast fitness is ≤ 0.5.
In the case of GUUCUGUUGGCGAAAUGGUAACGCGUCUCCCUCCUAAGGAGAAGACUGCGGGUUCGAGUCCCGUACGGAUCG, the yeast fitness turned out to be 0.737.
The value for GUUCUGUUGGCGCACUGGUAACGCGUCUCCCUCCUAAGGAGAAGACUGCGGGUUCGAGUCCCGUACGGAACG was ≤ 0.5; that for GUUCUGUUGGCGCAAUGGUAACGGGCCUCCCUCCUCAGGAGAAGACUGCGGGUUGGUGUCCUGUACGGAACG was ≤ 0.5.
Turning to GUUCUGUUGGCGAAAUGGUAACGCGUCUGCAUCCUAAGGAGAAGACUGCGGGUUCGAGUCUCGUACGGAACG, the yeast fitness was ≤ 0.5.
Turning to GUUCUGCUGGCGUAAUGGUAACGCGUCUCACUCCUAAGGAGCAGACUGCGGGUUCGAGUCCCGUUCGGUACG, the yeast fitness was ≤ 0.5.
On to GUUCUGGUGGCGUAAUGGUAACGCGUCUCCCUCCUAAGGAGAAGACUGCGGGUUCGUGUCCCGUACGGAACG, for which the yeast fitness was ≤ 0.5.
The value for GUUCUGUUGGCGGAAUGGUAAAGCGUCUUCAUCCUAAGGAGAAGACUGCGGGUUCGAGACCUGUACGGAACG was ≤ 0.5; that for GUUCUGUUGGCGAAAUGGUAACGCGUCUGCGUCCUAAGGAGAAGACUGCGGGUUCGAGUCCCGUACGGAACG was ≤ 0.5.
Turning to GUUCUGUUGGCGAAAUGGUAACGCGUCUGCAUCCUAAGGAGAAGACUGCGGGUUCGAGUCCCGUACGGAACG, the yeast fitness was 0.593.
Regarding GUUCUGCUGGCGUAAUGGUAACGCGUCUCCCUCCUAAGGUGAAGACUGCGGGUUCGAGUCCCCUACGGAACG, the yeast fitness is ≤ 0.5.
The value for GUUCUGUUGGCGGACUGGUAACGCGUCUCCCUCCUAAGGAGAAGACUGCGGGUUCGAGUCCCGUACGGAACG was 0.509; that for GUUCUGUUGGCGGAUUGGUAACGCGUCUCCCUCCUAAGGAGAAGACUGCGGGUUCGAGUCCCGUACGGAACG was ≤ 0.5; that for GUUCUGUAGGCGUAAUGGUAACGCGUCUCCCUCCUAAGGAGAAGACUGCGGGUUCGAGGCCCGUACGGAACG was ≤ 0.5.
Take GUUCUGUUGGCGUAAAGGUAACGCGUCUCCCUCAUAAGGAGAAGACUGCGGGUUCGAGUCCCAUACGGAACG: the yeast fitness was ≤ 0.5.
On to GUUCUGUUGGCGAAAUGGUAACGCGUCUCCCUCCUAAGGAGAAGACUGCGGGUUCGUGUCCCGUACGGAACG, for which the yeast fitness came to 0.573.
As to GUUCUGUUGGCGUAAAGGUAACGCGUCUCCCUCAUAAGGAGAAGACUGCGGGUUCGAGUCCCGUACGGAACG, the yeast fitness is ≤ 0.5.
For the variant GUUCUGUUGGCGUAAAGGUAACGCGUCUCCCUCCUAAGGAGAAGACUGCGGGUUCGAGUCCCGUACGGAACG, the yeast fitness is 0.882.
As for GUUCUGUUGGCGCAAUGGUAACGCGUCUCUCUCCUAAGGGGAAGACUGCGGGUUAGAGUCCCCUCCGGAACG, the yeast fitness is ≤ 0.5.
For GUUCUGUUGGCGAAAUGGUAACGCGUCUCCCUCCUAAGGAGAAGACUGCGGGUUCGAGUCCAGUACGGAACG, the yeast fitness came to 0.546.
On to GUUCUGUAGGCGUAAUGGUAACGCGUCUCCCUCCUAAGGAGAAGACUGCGGGUUCGUGUCCCGUACGGAACG, for which the yeast fitness was ≤ 0.5.
As for GUUCUGGUGGCGUAAUGGUAACGCGUCUCCCUCGUAAGGAGAAAACUGCGGGUUCGAGGCCCGUACGUAACG, the yeast fitness was ≤ 0.5.
For GUUCUGUCGGCGUAAUGGUAACGCGUCUCCCUCCUAAGGAGAUGACUGCGGGUUCGAGUCCCGUACGGAACG the value was 0.703; for GUUCUGUUGGCGAAAUGGUAACGCGUCUCCCUCCUAAGGAGAGGGCUGCGGGUUCGAGUCCGGUACGGAACG, ≤ 0.5.
With GUUCUGUCGGCGUAAUGGUAACGCGUCUCCCUCCUGAGGAGAAGACUGCGGGUUCGAGUACCGUACGGAACG, the yeast fitness is ≤ 0.5.
For GUUCUGGUGGCGUCAUGGUAACGCGUCUGCCUCCUAAGGAGAAGACUGCGGGUUCGAGUCCCGUACGGAACG the value was ≤ 0.5; for GUUCUGUUGGCGUAAAGGUAACGCGUCUCCCUCCUAAGGAGUAGACUGCGGGUUCGAGUCCCGUACGGAACG, 0.666; for GUUCUGUUGGCGCAAUGGAAUCGAGUCUCCCUCCUAAGGAGAAGACUGCGGGUCCGAGCCCCGUAGGGAACG, ≤ 0.5.
Consider GUUCUGCUGACGUAAUGGUAACGCGUCUCCCUCAUAAGGAGAAGACUGCGGGUUCGAGUCCCAUACGGAACG, for which the yeast fitness is ≤ 0.5.
Take GUUCUGUUGGCGCAAUGGUUACGCGUCUCCCUCCUACGGAGAACACUGCGGGUUCGAGUCCCGUACGGAACG: the yeast fitness was ≤ 0.5.
In the case of GUUCUGUCGGGGUAUUGGUAACGCGUCUCCCUCCUAAGGAGAAGACUGUGAGUUCGAGUCCCAUACGGAACG, the yeast fitness is ≤ 0.5.
For GUUCUGCUGGCGUAAUGGUAACGCGUCUCCCUCCUAAGGAGAAGACUGCGGCUUCGUGUCCUGUAGGGAACG the value was ≤ 0.5; for GUUCUGUUGGCGCAAUGGUAACGCGACUCCCUCCUAAGGAGAAGACUGCGGGUUCGAGUCCCGUACGGAACG, 0.722; for GUUCUGGUGGCGUAAUGGUAACGCCUCUCCCUCCUAAGAAGAAGACUGCGGGUUCGAGUCCCGUAUGGAACG, ≤ 0.5.
With GUUCUGUUGGCGGAAUGGUAACGCGUCUCCCUCCUAAGGAGAAGACUGCGGGUUCGAGUCCCGUACGGAACG, the yeast fitness was found to be 1.02.
Consider GUUCUGUUGGCGUAAAGGUAACGCGUCUCCCUCCUAAGGAGAAGAAUGCGGGUUCGAGUCCCGUACGAAACG, for which the yeast fitness stood at 0.625.
As to GUUCUGUUGGCGCAAUGGUAACGGGCCUCCCUCCUAGGGAGAAGACUGCGGGUGCGAGUCCCGUACGGAACG, the yeast fitness was ≤ 0.5.
For GUUCUGUUGGCGGAAUGGUAACGCGUCUCCCUACUACGGAGAAGACUGCGGCUUCGAGUCCCGUACGGAACG the value was ≤ 0.5.
Take GUUCUGUCGGCGUAAUGGUGACGCGUCUCACUCCUAAGGAGAAGACUGCGGGUUCGAGUCUCGUACGGAACG: the yeast fitness stood at 0.544.
As to GUUCUGCUGGCGUAAUGGUAACGCGUCUCGCUCCUAAGGAGCAGACUGCGGAUUUGAGUCCCGUAUGGAACG, the yeast fitness was ≤ 0.5.
Regarding GUUCUGUUGGCGAAAUGGUAAUGCGUCUCACUCCUAGGGACAAGAGUGCGGGUUCGAGUCCCGUACGGAACG, the yeast fitness is ≤ 0.5.
As for GUUCUGGUGGCGUAAUGGUAACGCGUCUCACUCCUAAGGAGAAGACUGCGGGUUCGAGUCCCGUACGGAACG, the yeast fitness worked out at 0.93.
For the variant GUUCUGUUGGCGAAAUGGUAACGCGUCUCCCUCCUAAGGAGAAGACUGCGGGUUCGACUCCCGUACGGAACG, the yeast fitness stood at 0.63.
As for GUUCUGUCGGCGUCAUGGUAACGCGUCUCCCUCCUAAGGAGAAGACUGCGGGUUCGAGUCCCGUACGGAACG, the yeast fitness is ≤ 0.5.

(Values after the RNAGym collection of RNA variant scans (doi:10.1126/science.aae0568).)
